# According to ChEMBL document CHEMBL1135505, “Synthesis and pharmacology of benzoxazines as highly selective antagonists at M(4) muscarinic receptors” (J Med Chem, 2002):
# pKi: −log10 of the molar value.
# Target: T1, Muscarinic acetylcholine receptor M2 (Homo sapiens, UniProt P08172)
# T1 sequence (P08172 whole entry): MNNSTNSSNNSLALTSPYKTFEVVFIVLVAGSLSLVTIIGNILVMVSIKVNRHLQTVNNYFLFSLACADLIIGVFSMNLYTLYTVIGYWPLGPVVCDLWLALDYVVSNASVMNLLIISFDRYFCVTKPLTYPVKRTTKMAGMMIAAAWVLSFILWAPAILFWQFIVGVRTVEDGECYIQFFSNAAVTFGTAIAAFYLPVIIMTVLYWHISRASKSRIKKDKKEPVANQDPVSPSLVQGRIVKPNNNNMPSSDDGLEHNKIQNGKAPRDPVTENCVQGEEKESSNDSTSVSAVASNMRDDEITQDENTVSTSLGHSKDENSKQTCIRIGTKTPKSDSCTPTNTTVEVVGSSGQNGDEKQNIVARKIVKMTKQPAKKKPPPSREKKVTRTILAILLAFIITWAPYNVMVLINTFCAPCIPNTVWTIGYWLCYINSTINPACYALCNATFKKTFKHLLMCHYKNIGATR
# Assay: Inhibition of [3H]-NMS binding to human muscarinic acetylcholine receptor M2 in transfected CHO cells.
# Format: cell-based
# Method in brief: (§1)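 Membranes from CHO-K1 cells expressing one human muscarinic subtype, harvested at 70-90% confluency. Incubated in 10 mM Na+/K+ PO4 pH 7.4 with 0.1 nM [3H]NMS and test compound for 120 min at 25 °C; atropine defined nonspecific binding. Filtration and scintillation counting. IC50 by logit fit, Ki by Cheng–Prusoff with KD (nM) M1 1.28, M2 0.85, M3 0.94, M4 3.10, M5 0.79. At least three tests, geometric mean.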
row,Structure (SMILES),pKi
1,CCOC(=O)c1c(CC)n(Cc2ccccc2)c2ccc3c(c12)CN1CCc2cc(OC)ccc2C1O3 (stereo not given),6.43
2,CCN(C)C(=O)c1c(C)[nH]c2ccc3c(c12)CN1CCc2cc(OC)ccc2C1O3 (stereo not given),5.39
3,CCCCOC(=O)c1c(C)[nH]c2ccc3c(c12)CN1CCc2cc(OC)ccc2C1O3 (stereo not given),5.63
4,CCOC(=O)c1c(C)n(CC)c2ccc3c(c12)CN1CCc2cc(OC)ccc2C1O3 (stereo not given),6.66
5,CCOC(=O)c1c(C)[nH]c2ccc3c(c12)CN1CCc2cc(O)ccc2C1O3 (stereo not given),< 4.57
6,CCCc1c(C(=O)OCC)c2c3c(ccc2n1C)OC1c2ccc(SC)cc2CCN1C3 (stereo not given),5.42
7,CCCCc1[nH]c2ccc3c(c2c1C(=O)OCC)CN1CCc2cc(SC)ccc2C1O3 (stereo not given),5.66

# The remaining lines, values ahead:
row,pKi,Structure (SMILES)
1,6.29,CCCc1c(C(=O)OCC)c2c3c(ccc2n1C)OC1c2ccc(OC)cc2CCN1C3 (stereo not given)
2,6.29,CCOC(=O)c1c(C)n(C)c2ccc3c(c12)CN1CCc2cc(OC)ccc2C1O3 (stereo not given)
3,5.97,CCCc1[nH]c2ccc3c(c2c1C(=O)OCC)CN1CCc2cc(OC)ccc2C1O3 (stereo not given)
4,6.47,CCCCc1[nH]c2ccc3c(c2c1C(=O)OCC)CN1CCc2cc(OC)ccc2C1O3 (stereo not given)
5,5.97,C=CCOC(=O)c1c(C)[nH]c2ccc3c(c12)CN1CCc2cc(OC)ccc2C1O3 (stereo not given)
6,6.27,CCOC(=O)c1c(C)[nH]c2ccc3c(c12)CN1CCc2cc(OC)ccc2C1O3 (stereo not given)

# Target: T2, Muscarinic acetylcholine receptor M1 (Homo sapiens, UniProt P11229)
# T2 sequence (P11229 whole entry): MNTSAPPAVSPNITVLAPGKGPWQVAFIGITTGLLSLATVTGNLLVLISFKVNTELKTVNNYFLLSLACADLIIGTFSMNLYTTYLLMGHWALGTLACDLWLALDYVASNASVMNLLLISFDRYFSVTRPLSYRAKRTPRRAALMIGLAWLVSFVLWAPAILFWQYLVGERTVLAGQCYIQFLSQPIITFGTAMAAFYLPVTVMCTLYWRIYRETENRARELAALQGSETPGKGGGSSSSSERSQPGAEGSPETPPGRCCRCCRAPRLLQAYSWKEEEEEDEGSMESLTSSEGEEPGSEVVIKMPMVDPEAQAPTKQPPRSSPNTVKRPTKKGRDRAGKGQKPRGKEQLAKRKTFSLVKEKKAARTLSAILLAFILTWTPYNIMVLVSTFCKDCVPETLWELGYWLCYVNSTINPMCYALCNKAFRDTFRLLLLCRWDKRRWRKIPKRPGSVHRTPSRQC
# Assay: Inhibition of [3H]NMS binding to human muscarinic acetylcholine receptor M1 in transfected CHO cells.
# Format: cell-based
# Method in brief: as §1
row,Structure (SMILES),pKi
1,CCOC(=O)c1c(CC)n(Cc2ccccc2)c2ccc3c(c12)CN1CCc2cc(OC)ccc2C1O3 (stereo not given),6.44
2,CCN(C)C(=O)c1c(C)[nH]c2ccc3c(c12)CN1CCc2cc(OC)ccc2C1O3 (stereo not given),4.66
3,CCCCOC(=O)c1c(C)[nH]c2ccc3c(c12)CN1CCc2cc(OC)ccc2C1O3 (stereo not given),5.88
4,CCOC(=O)c1c(C)n(CC)c2ccc3c(c12)CN1CCc2cc(OC)ccc2C1O3 (stereo not given),5.88
5,CCOC(=O)c1c(C)[nH]c2ccc3c(c12)CN1CCc2cc(O)ccc2C1O3 (stereo not given),< 4.66
6,CCCc1c(C(=O)OCC)c2c3c(ccc2n1C)OC1c2ccc(SC)cc2CCN1C3 (stereo not given),5.48
7,CCCCc1[nH]c2ccc3c(c2c1C(=O)OCC)CN1CCc2cc(SC)ccc2C1O3 (stereo not given),6.06

# The next lines start with the values.
row,pKi,Structure (SMILES)
1,5.88,CCCc1c(C(=O)OCC)c2c3c(ccc2n1C)OC1c2ccc(OC)cc2CCN1C3 (stereo not given)
2,5.70,CCOC(=O)c1c(C)n(C)c2ccc3c(c12)CN1CCc2cc(OC)ccc2C1O3 (stereo not given)
3,5.69,CCCc1[nH]c2ccc3c(c2c1C(=O)OCC)CN1CCc2cc(OC)ccc2C1O3 (stereo not given)
4,4.88,CCCCc1[nH]c2ccc3c(c2c1C(=O)OCC)CN1CCc2cc(OC)ccc2C1O3 (stereo not given)
5,5.88,C=CCOC(=O)c1c(C)[nH]c2ccc3c(c12)CN1CCc2cc(OC)ccc2C1O3 (stereo not given)
6,5.88,CCOC(=O)c1c(C)[nH]c2ccc3c(c12)CN1CCc2cc(OC)ccc2C1O3 (stereo not given)

# Target: T3, Muscarinic acetylcholine receptor M4 (Homo sapiens, UniProt P08173)
# T3 sequence (P08173 whole entry): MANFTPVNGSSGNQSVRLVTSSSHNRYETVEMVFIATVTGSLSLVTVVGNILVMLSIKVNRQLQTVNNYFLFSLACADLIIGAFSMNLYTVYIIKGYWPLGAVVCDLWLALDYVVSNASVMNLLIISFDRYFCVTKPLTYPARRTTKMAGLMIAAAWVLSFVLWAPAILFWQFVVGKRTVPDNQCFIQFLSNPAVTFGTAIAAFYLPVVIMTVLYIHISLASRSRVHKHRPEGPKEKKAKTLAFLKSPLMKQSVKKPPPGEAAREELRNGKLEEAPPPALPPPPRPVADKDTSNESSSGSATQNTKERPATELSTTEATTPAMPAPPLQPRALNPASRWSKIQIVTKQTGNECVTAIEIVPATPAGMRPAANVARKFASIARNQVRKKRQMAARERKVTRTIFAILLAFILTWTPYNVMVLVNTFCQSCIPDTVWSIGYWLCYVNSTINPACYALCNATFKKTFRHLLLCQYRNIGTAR
# Assay: Inhibition of [3H]NMS binding to human muscarinic acetylcholine receptor M4 in transfected CHO cells.
# Format: cell-based
# Method in brief: as §1
row,Structure (SMILES),pKi
1,CCOC(=O)c1c(CC)n(Cc2ccccc2)c2ccc3c(c12)CN1CCc2cc(OC)ccc2C1O3 (stereo not given),7.01
2,CCN(C)C(=O)c1c(C)[nH]c2ccc3c(c12)CN1CCc2cc(OC)ccc2C1O3 (stereo not given),5.01
3,CCCCOC(=O)c1c(C)[nH]c2ccc3c(c12)CN1CCc2cc(OC)ccc2C1O3 (stereo not given),7.17
4,CCOC(=O)c1c(C)n(CC)c2ccc3c(c12)CN1CCc2cc(OC)ccc2C1O3 (stereo not given),6.96
5,CCOC(=O)c1c(C)[nH]c2ccc3c(c12)CN1CCc2cc(O)ccc2C1O3 (stereo not given),< 4.91
6,CCCc1c(C(=O)OCC)c2c3c(ccc2n1C)OC1c2ccc(SC)cc2CCN1C3 (stereo not given),8.70
7,CCCCc1[nH]c2ccc3c(c2c1C(=O)OCC)CN1CCc2cc(SC)ccc2C1O3 (stereo not given),8.52

# Second part, the compound after the results:
row,pKi,Structure (SMILES)
1,8.70,CCCc1c(C(=O)OCC)c2c3c(ccc2n1C)OC1c2ccc(OC)cc2CCN1C3 (stereo not given)
2,7.82,CCOC(=O)c1c(C)n(C)c2ccc3c(c12)CN1CCc2cc(OC)ccc2C1O3 (stereo not given)
3,8.70,CCCc1[nH]c2ccc3c(c2c1C(=O)OCC)CN1CCc2cc(OC)ccc2C1O3 (stereo not given)
4,9.00,CCCCc1[nH]c2ccc3c(c2c1C(=O)OCC)CN1CCc2cc(OC)ccc2C1O3 (stereo not given)
5,7.82,C=CCOC(=O)c1c(C)[nH]c2ccc3c(c12)CN1CCc2cc(OC)ccc2C1O3 (stereo not given)
6,8.15,CCOC(=O)c1c(C)[nH]c2ccc3c(c12)CN1CCc2cc(OC)ccc2C1O3 (stereo not given)

# Target: T4, Muscarinic acetylcholine receptor M5 (Homo sapiens, UniProt P08912)
# T4 sequence (P08912 whole entry): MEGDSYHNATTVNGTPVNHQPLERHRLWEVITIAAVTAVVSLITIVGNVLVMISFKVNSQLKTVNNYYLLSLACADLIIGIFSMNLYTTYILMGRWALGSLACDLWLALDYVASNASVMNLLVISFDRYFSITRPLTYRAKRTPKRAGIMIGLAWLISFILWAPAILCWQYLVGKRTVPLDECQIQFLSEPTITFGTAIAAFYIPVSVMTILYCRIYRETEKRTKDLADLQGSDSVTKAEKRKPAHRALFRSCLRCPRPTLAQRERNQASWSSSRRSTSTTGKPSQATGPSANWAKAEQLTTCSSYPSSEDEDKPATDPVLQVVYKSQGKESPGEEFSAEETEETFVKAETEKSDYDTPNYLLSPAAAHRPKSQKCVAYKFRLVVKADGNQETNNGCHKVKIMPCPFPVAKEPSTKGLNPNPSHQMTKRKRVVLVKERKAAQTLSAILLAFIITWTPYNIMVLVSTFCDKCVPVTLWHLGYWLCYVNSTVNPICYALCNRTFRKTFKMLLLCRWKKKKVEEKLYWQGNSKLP
# Assay: Inhibition of [3H]NMS binding to human muscarinic acetylcholine receptor M5 in transfected CHO cells.
# Format: cell-based
# Method in brief: as §1
row,Structure (SMILES),pKi
1,CCOC(=O)c1c(CC)n(Cc2ccccc2)c2ccc3c(c12)CN1CCc2cc(OC)ccc2C1O3 (stereo not given),6.32
2,CCN(C)C(=O)c1c(C)[nH]c2ccc3c(c12)CN1CCc2cc(OC)ccc2C1O3 (stereo not given),4.71
3,CCCCOC(=O)c1c(C)[nH]c2ccc3c(c12)CN1CCc2cc(OC)ccc2C1O3 (stereo not given),5.60
4,CCOC(=O)c1c(C)n(CC)c2ccc3c(c12)CN1CCc2cc(OC)ccc2C1O3 (stereo not given),5.60
5,CCOC(=O)c1c(C)[nH]c2ccc3c(c12)CN1CCc2cc(O)ccc2C1O3 (stereo not given),< 4.55
6,CCCc1c(C(=O)OCC)c2c3c(ccc2n1C)OC1c2ccc(SC)cc2CCN1C3 (stereo not given),5.77
7,CCCCc1[nH]c2ccc3c(c2c1C(=O)OCC)CN1CCc2cc(SC)ccc2C1O3 (stereo not given),5.83

# Next, values leading:
row,pKi,Structure (SMILES)
1,5.47,CCCc1c(C(=O)OCC)c2c3c(ccc2n1C)OC1c2ccc(OC)cc2CCN1C3 (stereo not given)
2,5.43,CCOC(=O)c1c(C)n(C)c2ccc3c(c12)CN1CCc2cc(OC)ccc2C1O3 (stereo not given)
3,5.65,CCCc1[nH]c2ccc3c(c2c1C(=O)OCC)CN1CCc2cc(OC)ccc2C1O3 (stereo not given)
4,4.95,CCCCc1[nH]c2ccc3c(c2c1C(=O)OCC)CN1CCc2cc(OC)ccc2C1O3 (stereo not given)
5,5.65,C=CCOC(=O)c1c(C)[nH]c2ccc3c(c12)CN1CCc2cc(OC)ccc2C1O3 (stereo not given)
6,5.47,CCOC(=O)c1c(C)[nH]c2ccc3c(c12)CN1CCc2cc(OC)ccc2C1O3 (stereo not given)

# Target: Muscarinic acetylcholine receptor M3 (Homo sapiens, UniProt P20309)
# Assay: Inhibition of [3H]NMS binding to human muscarinic acetylcholine receptor M3 in transfected CHO cells.
# Format: cell-based
# Method in brief: as §1
# Muscarinic acetylcholine receptor M3, sequence (P20309 whole entry): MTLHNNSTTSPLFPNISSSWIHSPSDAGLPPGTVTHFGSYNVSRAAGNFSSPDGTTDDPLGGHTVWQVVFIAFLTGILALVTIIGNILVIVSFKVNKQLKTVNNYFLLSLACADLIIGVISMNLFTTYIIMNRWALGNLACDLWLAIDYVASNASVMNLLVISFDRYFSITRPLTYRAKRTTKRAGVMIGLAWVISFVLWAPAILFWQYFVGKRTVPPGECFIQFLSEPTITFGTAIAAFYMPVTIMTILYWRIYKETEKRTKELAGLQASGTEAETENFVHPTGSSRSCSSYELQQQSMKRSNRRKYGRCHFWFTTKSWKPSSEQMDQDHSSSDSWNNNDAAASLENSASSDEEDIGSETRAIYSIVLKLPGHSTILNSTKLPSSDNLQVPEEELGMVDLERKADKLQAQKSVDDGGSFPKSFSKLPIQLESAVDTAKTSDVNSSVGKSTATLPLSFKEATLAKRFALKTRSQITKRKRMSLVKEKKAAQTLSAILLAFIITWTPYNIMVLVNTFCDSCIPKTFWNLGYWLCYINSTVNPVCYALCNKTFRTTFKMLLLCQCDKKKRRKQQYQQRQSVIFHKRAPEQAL
row,Structure (SMILES),pKi
1,CCOC(=O)c1c(CC)n(Cc2ccccc2)c2ccc3c(c12)CN1CCc2cc(OC)ccc2C1O3 (stereo not given),7.30
2,CCN(C)C(=O)c1c(C)[nH]c2ccc3c(c12)CN1CCc2cc(OC)ccc2C1O3 (stereo not given),4.81
3,CCCCOC(=O)c1c(C)[nH]c2ccc3c(c12)CN1CCc2cc(OC)ccc2C1O3 (stereo not given),5.99
4,CCOC(=O)c1c(C)n(CC)c2ccc3c(c12)CN1CCc2cc(OC)ccc2C1O3 (stereo not given),6.58
5,CCOC(=O)c1c(C)[nH]c2ccc3c(c12)CN1CCc2cc(O)ccc2C1O3 (stereo not given),4.59
6,CCCc1c(C(=O)OCC)c2c3c(ccc2n1C)OC1c2ccc(SC)cc2CCN1C3 (stereo not given),6.64
7,CCCCc1[nH]c2ccc3c(c2c1C(=O)OCC)CN1CCc2cc(SC)ccc2C1O3 (stereo not given),6.47

# The next lines start with the values.
row,pKi,Structure (SMILES)
1,7.15,CCCc1c(C(=O)OCC)c2c3c(ccc2n1C)OC1c2ccc(OC)cc2CCN1C3 (stereo not given)
2,6.04,CCOC(=O)c1c(C)n(C)c2ccc3c(c12)CN1CCc2cc(OC)ccc2C1O3 (stereo not given)
3,7.15,CCCc1[nH]c2ccc3c(c2c1C(=O)OCC)CN1CCc2cc(OC)ccc2C1O3 (stereo not given)
4,6.82,CCCCc1[nH]c2ccc3c(c2c1C(=O)OCC)CN1CCc2cc(OC)ccc2C1O3 (stereo not given)
5,6.39,C=CCOC(=O)c1c(C)[nH]c2ccc3c(c12)CN1CCc2cc(OC)ccc2C1O3 (stereo not given)
6,6.59,CCOC(=O)c1c(C)[nH]c2ccc3c(c12)CN1CCc2cc(OC)ccc2C1O3 (stereo not given)
